Assays:
Conditions in all cases: cattle
[1] = molecular target: T1, cholesterol side-chain cleavage cytochrome P450 (mitochondrial) (Bos taurus, UniProt P00189); test: Percent inhibition of cholesterol side-chain cleavage cytochrome P450 at 100 uM in bovine adrenocortical mitochondrial acetone powder preparations
T1 sequence (P00189 whole entry): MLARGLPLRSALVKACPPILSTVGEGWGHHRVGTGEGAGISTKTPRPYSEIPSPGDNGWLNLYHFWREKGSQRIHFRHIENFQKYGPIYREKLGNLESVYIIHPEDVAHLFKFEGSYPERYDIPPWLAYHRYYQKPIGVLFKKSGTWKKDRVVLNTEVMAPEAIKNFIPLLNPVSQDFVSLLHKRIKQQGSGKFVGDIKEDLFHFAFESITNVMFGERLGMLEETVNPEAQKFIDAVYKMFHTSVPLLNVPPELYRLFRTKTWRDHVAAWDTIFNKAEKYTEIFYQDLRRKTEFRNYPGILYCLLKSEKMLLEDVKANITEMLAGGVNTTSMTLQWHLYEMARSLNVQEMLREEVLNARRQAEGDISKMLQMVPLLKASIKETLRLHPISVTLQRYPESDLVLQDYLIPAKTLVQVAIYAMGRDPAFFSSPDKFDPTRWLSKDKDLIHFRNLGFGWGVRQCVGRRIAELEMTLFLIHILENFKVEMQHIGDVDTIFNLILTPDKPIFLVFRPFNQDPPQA
Summary of the method: (§1)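 CSCC activity in adrenal preparations assayed by the previously reported method. Inhibitor tested at a final concentration of 100 μM or below. Isocaproic acid product volatilized in a heated vacuum desiccator and measured by liquid scintillation counting. Percent inhibition is taken from at least six data points across two separate experiments, with standard deviation from the mean.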

[2] = molecular target: T1, cholesterol side-chain cleavage cytochrome P450 (mitochondrial); test: Percent inhibition of cholesterol side-chain cleavage cytochrome P450 at 1 uM in bovine adrenocortical mitochondrial acetone powder preparations; summary of the method: as §1
[3] = molecular target: T1, cholesterol side-chain cleavage cytochrome P450 (mitochondrial); test: Percent inhibition of cholesterol side-chain cleavage cytochrome P450 at 10 uM in bovine adrenocortical mitochondrial acetone powder preparations; summary of the method: as §1

SMILES: CO[C@H]1CC[C@@]2(C)C(CC[C@H]3[C@@H]4CC[C@H](C(C)NCCC(C)C)[C@@]4(C)CC[C@@H]32)C1 (some centres undefined)
- inhibition at 100 µM [1]: 21%

SMILES: CCC(C)CNC(C)[C@H]1CC[C@H]2[C@@H]3CC=C4C[C@@H](OC)CC[C@]4(C)[C@H]3CC[C@]12C (some centres undefined)
- inhibition at 1 µM [2]: 12%
- inhibition at 10 µM [3]: 89%
- inhibition at 100 µM [1]: 100%

SMILES: CC(C)CCNC(C)[C@H]1CC[C@H]2[C@@H]3CCC4C[C@@H](O)CC[C@]4(C)[C@H]3CC[C@]12C (some centres undefined)
- inhibition at 100 µM [1]: 28%

SMILES: CC(C)CCNC(C)[C@H]1CC[C@H]2[C@@H]3CC=C4C[C@@H](O)CC[C@]4(C)[C@H]3CC[C@]12C (some centres undefined)
- inhibition at 1 µM [2]: 10%
- inhibition at 10 µM [3]: 75%
- inhibition at 100 µM [1]: 93%

SMILES: CO[C@H]1CC[C@@]2(C)C(=CC[C@H]3[C@@H]4CC[C@H](C(C)NCCC(C)C)[C@@]4(C)CC[C@@H]32)C1 (some centres undefined)
- inhibition at 1 µM [2]: 14%
- inhibition at 10 µM [3]: 86%
- inhibition at 100 µM [1]: 99%

SMILES: CC(C)CCNC(C)[C@H]1CC[C@H]2[C@@H]3CCC4CC(=O)CC[C@]4(C)[C@H]3CC[C@]12C (some centres undefined)
- inhibition at 100 µM [1]: 3%

SMILES: CO[C@@H]1CC[C@@]2(C)C(CC[C@H]3[C@@H]4CC[C@H](N(C)CCCC(C)C)[C@@]4(C)CC[C@@H]32)C1 (some centres undefined)
- inhibition at 100 µM [1]: 3%

SMILES: CC(C)CCCN(C)[C@H]1CC[C@H]2[C@@H]3CCC4C[C@@H](O)CC[C@]4(C)[C@H]3CC[C@]12C (some centres undefined)
- inhibition at 100 µM [1]: 26%

SMILES: CO[C@H]1CCC2(C)C(CC[C@@H]3[C@@H]2CCC2(C)[C@@H](N(C)CCCC(C)C)CC[C@@H]32)C1 (some centres undefined)
- inhibition at 100 µM [1]: 5%

SMILES: CC(C)CCCN(C)[C@H]1CCC2C3CC=C4C[C@@H](O)CCC4(C)C3CCC21C (some centres undefined)
- inhibition at 10 µM [3]: 29%
- inhibition at 100 µM [1]: 78%

SMILES: CO[C@H]1CCC2(C)C(=CCC3C2CCC2(C)C3CC[C@@H]2N(C)CCCC(C)C)C1 (some centres undefined)
- inhibition at 10 µM [3]: 30%
- inhibition at 100 µM [1]: 86%
